Bioassay records: PubChem BioAssay, several laboratories
CCR6 antag: blocks CCL20-driven beta-arrestin recruitment at human CCR6; inhibition, % at 20 µM; AID 493098; 0.49% of 340,000 active; CHO-K1 CCR6 PathHunter beta-arrestin, luminescence, CCL20-stimulated; P51684;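 active means compounds whose inhibition of the agonist-driven luminescence signal at 20 µM reaches about 50%, limit read from the data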;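 further: cells stimulated with CCL20 at 14 nM final; plate controls were DMSO with CCL20 for no effect and DMSO without agonist for full effect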
CXCR6 block: inhibitors of human CXCR6 receptor. O00574. 0.36% of 360,000 active. CHO-K1 PathHunter CXCR6 beta-arrestin, luminescence. inhibition, % at 20 µM; in the data active means inhibition above about 34%, passing the limit was not always enough;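 further: antagonist mode with CXCL16 agonist at 10 nM final; 0% = 10 nM CXCL16 with DMSO and 100% = unstimulated wells without agonist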
Target sequence (O00574 whole entry, looked up): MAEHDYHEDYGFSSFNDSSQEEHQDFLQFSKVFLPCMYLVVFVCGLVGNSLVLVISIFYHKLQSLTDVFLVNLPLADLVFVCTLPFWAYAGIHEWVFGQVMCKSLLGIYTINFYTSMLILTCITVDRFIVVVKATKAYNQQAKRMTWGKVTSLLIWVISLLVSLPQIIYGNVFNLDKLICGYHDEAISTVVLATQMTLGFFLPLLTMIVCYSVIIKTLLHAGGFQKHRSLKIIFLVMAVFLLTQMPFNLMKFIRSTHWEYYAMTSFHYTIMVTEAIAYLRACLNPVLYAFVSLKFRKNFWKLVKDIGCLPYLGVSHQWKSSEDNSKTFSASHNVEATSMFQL
APJ antag: APJ receptor antagonism; CHO-K1 APJ beta-arrestin complementation, luminescence; inhibition, % at 20 µM; 0.32% of 330,000 active;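 active means inhibition above about 40% at 20 µM, limit read from the data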;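 further: cells challenged with 10 nM apelin-13 agonist together with compound; plate controls were apelin-13 plus DMSO wells for no effect and DMSO wells lacking apelin-13 for full effect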
GAA850 FXN act: increases GAA850 frataxin promoter reporter activity | HEK293 lucGAA850 FXN promoter luciferase reporter, 24 h; percent of 10 µM SAHA response | activation, % at 6 µM | 0.56% of 360,000 active;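 active means activation above the average of all compounds screened plus 3 SD, cutoff fixed separately per campaign, cut at about 7.5% in these data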;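 further: 0% = DMSO wells and 100% = 10 µM SAHA wells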
APJ agonist: activates the human apelin receptor APJ; 0.11% of 330,000 active; activation, % at 20 µM; CHO-K1 APJ PathHunter beta-arrestin, luminescence; 0% DMSO wells, 100% apelin; AID 2520;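 active means activation more than six SD over the plate average, tested at 20 µM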;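 further: 0% = DMSO alone and 100% = apelin-13 at 10 nM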
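assay system = CHO-K1 APJ beta-arrestin complementation cell line | input = cell density 1000 per well | dosing = compound 20 µM once, DMSO 1% | timing = compound 90 min 25 °C, reagent 1 h | measured by = luminescence from split beta-galactosidase complementation, Galacton Star/Emerald II substrate | read-out basis = APJ agonist activity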
EBI2 antag: EBI2 (human) antagonism. EBI2 beta-arrestin recruitment, luminescence, 7a,25-OHC stimulated. inhibition, % at 5 µM. 0.81% of 360,000 active; in the data active means inhibition above about 38%;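 further: enzyme fragment complementation signal reports receptor beta-arrestin coupling in cells; 0% = agonist plus DMSO wells and 100% = wells without agonist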
APJ antag conf: confirmation of human APJ apelin receptor antagonists; shares compounds with APJ antag; APJ beta-arrestin recruitment, luminescence, antagonist mode; inhibition, % at 20 µM; 66% of 950 active; in the data active means inhibition above about 50%
Numbers without * were called inactive; · = no result shown. In the library only some 2% were active in any assay of this set; here they are far more common.

SMILES | CCR6 antag | CXCR6 block | APJ antag | GAA850 FXN act | APJ agonist | EBI2 antag | APJ antag conf
COc1cc(CN2C[C@@H](CO)O[C@@H](n3cnc4c(NC5CCCC5)ncnc43)C2)cc(OC)c1OC | · | -3 | · | 0 | · | -9 | ·
CCCCN(CCCC)C(=S)N/N=C/c1c(C)[nH]n(-c2ccccc2)c1=O | 113* | 98* | 75* | -2 | -14 | 49* | 126*
Cc1cc(C)c2sc(N(CCCN(C)C)C(=O)c3ccc(S(=O)(=O)N4CCCc5ccccc54)cc3)nc2c1 | 14 | 19 | 47* | -2 | -3 | 0 | 57*
CCCN1C(=O)/C(=C/C=C2\N(CC)c3ccccc3C2(C)C)SC1=S | 34 | 20 | 15 | -1 | -12 | 37 | ·
O=C(C1CCN(S(=O)(=O)c2cnc[nH]2)CC1)N1CCn2c1nc1ccccc12 | 67* | 56* | 61* | 0 | -14 | 35 | 101*
O=C1/C(=C\c2ccc(O)c(O)c2)SC(=S)N1Cc1ccccc1 | 71* | 52* | 56* | 4 | -8 | 15 | 100*
O=C(NNc1ccc(-c2csnn2)cc1)c1cc(Cl)cc(Cl)c1 | 47 | 14 | 54* | 2 | -8 | 14 | 65*
O=C(NCc1ccc(F)cc1)c1cc(C2CCCCN2C(=O)CCc2ccccc2)on1 (centres undefined) | · | 4 | · | -2 | · | 8 | ·
CCC(=NCCc1c(C)[nH]c2ccc(OC(F)(F)F)cc12)C1=C(O)CC(c2ccccc2)CC1=O (centres undefined) | 14 | 16 | -29 | -3 | -1 | 39 | ·
CN(C)c1ccc(C=C(C#N)C(=O)c2ccccc2)cc1Br | · | 6 | · | · | · | 3 | ·
CCOc1cc([N+](=O)[O-])cc(/C=N/NC(=O)c2c(-c3ccccc3)noc2C)c1O | 27 | 14 | 41* | 2 | -11 | 12 | 25
CCc1nc2c(OCc3ccc(Cl)cc3Cl)cccn2c1N(C)C(=O)CC(C)C | · | 20 | · | 1 | · | 40 | ·
CCOC(=O)C1=NNC(C(=O)c2ccc(Cl)cc2)C1c1ccccc1 (centres undefined) | 41 | 9 | 49* | 2 | -11 | 15 | 75*
Cc1ccc([N+](=O)[O-])cc1N(CC(=O)NC1CCCC1)S(C)(=O)=O | 11 | 4 | 0 | -1 | 1 | -3 | ·
CCN(CC)c1ccc2nc3ccc(N)cc3[n+](-c3ccccc3)c2c1 | 59* | 40 | 45* | -8 | -10 | 11 | 96*
O=C(NCC1CCCO1)c1cn(Cc2ccccc2Cl)nc1-c1ccccc1 (centres undefined) | 7 | -10 | 4 | 0 | 5 | 6 | ·
CC(=O)c1cccc(NC(=O)/C=C/c2ccc([N+](=O)[O-])s2)c1 | 30 | 11 | · | 7 | · | 22 | ·
Cc1ccc(S(=O)(=O)N2CCN(S(=O)(=O)c3cccs3)CC2)cc1 | -4 | -10 | 6 | 1 | 8 | 6 | ·
O=C1NC(=O)C(c2ccccc2)(c2ccc(Cl)cc2Cl)N1 (centres undefined) | 1 | 0 | · | -3 | · | -4 | ·
COc1cc(/C=C(\C#N)C(=O)c2ccc(O)c(O)c2)cc(I)c1O | 57* | 33 | 42* | 1 | -6 | 10 | 60*
Cc1ccccc1CN1CCC(CNC(=O)C2CCCN(c3ncnc4c3nc3n4CCCCC3)C2)CC1 (centres undefined) | 14 | 7 | -15 | 0 | 4 | -7 | ·
Cc1cc(C)c2c(CN3CCCCC3)cc(=O)oc2c1 | 18 | -2 | 43* | 1 | -1 | 6 | 22
CCOc1cc(/C=C2\SC(=S)N(NS(=O)(=O)c3ccc(C)cc3)C2=O)ccc1O | 33 | 24 | 41* | 1 | -4 | 9 | 88*
COc1ccc(-c2nc3ccccc3[nH]2)cc1 | -1 | -2 | 6 | 0 | 1 | -6 | ·
CCOC(=O)Cn1ncc2c(=O)oc3ccccc3c21 | 7 | 5 | 9 | 2 | -6 | -1 | ·
O=S1(=O)Nc2c(ccc3cccnc23)-c2ccccc21 | 61* | 42* | 53* | -20 | -11 | 37 | 43
CN1C(=O)/C(=C2/C=Cc3ccccc3N2CCCS(=O)(=O)O)SC1=S | 58* | 38 | 47* | -3 | -9 | 0 | 96*
